Measured values taken from ChEMBL document CHEMBL3108746, “Novel symmetrical ureas as modulators of protein arginine methyl transferases” (Bioorg Med Chem, 2013).
pIC50: −log10 of the molar value. The source made the active and inactive calls. No cut-off for these calls is given here.

Legend:
LAPC4 = assay: Cytotoxicity against human LAPC4 cells after 7 days by Alamar blue staining method; type: functional, cell-based; settings: for pIC50: LAPC4, 168 h
How it was run: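 LAPC-4 cells seeded at 4000 cells/well in medium with 2 mM L-glutamine. After 1 day, treated with 1 nM R1881 plus a range of compound concentrations. Cell number read 7 days later by Alamar Blue staining on a luminometer.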

[1] = biological target: Protein arginine N-methyltransferase 5 (Homo sapiens) (UniProt O14744); assay: Residual activity of recombinant human PRMT5 expressed in Sf9 cells using histone H4 peptide as substrate at 100 uM by chemiluminescence assay
Protein arginine N-methyltransferase 5 (Homo sapiens), sequence (O14744 whole entry): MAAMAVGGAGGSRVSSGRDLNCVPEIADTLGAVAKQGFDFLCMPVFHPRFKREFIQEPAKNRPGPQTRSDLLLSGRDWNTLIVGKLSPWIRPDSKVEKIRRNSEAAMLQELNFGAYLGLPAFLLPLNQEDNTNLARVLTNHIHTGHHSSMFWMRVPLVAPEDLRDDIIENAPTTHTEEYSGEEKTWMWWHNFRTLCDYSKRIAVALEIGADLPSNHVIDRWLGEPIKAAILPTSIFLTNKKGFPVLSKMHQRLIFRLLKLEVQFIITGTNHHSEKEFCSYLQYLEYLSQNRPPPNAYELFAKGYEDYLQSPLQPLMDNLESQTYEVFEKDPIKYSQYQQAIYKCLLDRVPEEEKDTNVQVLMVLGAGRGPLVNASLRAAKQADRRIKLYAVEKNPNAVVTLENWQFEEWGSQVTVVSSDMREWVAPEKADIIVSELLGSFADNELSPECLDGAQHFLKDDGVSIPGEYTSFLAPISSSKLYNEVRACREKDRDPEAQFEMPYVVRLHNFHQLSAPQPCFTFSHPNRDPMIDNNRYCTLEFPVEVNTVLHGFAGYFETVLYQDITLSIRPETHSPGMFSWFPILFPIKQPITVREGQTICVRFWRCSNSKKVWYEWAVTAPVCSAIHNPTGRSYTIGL

[2] = biological target: T1, Protein arginine N-methyltransferase 1 (Homo sapiens, UniProt Q99873); assay: Inhibition of recombinant human PRMT1 expressed in Escherichia coli using histone H4 peptide as substrate by chemiluminescence assay
Target sequence in this assay (Q99873 whole entry): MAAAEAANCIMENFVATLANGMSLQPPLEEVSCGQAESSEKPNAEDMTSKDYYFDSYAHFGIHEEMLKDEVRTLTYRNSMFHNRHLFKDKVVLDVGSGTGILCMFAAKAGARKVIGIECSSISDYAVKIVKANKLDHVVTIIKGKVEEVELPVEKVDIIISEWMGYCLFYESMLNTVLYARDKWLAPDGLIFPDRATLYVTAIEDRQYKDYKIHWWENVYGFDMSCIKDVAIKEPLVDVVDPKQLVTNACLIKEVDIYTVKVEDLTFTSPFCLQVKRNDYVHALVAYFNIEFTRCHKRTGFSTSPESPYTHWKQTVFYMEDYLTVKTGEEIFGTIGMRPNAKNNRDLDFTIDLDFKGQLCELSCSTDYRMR

VCaP [3] = assay: Cytotoxicity against human VCaP cells after 7 days by Alamar blue staining method; type: functional, cell-based
How it was run: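 VCaP cells seeded at 16,000 cells/well in phenol-red DMEM with 10% cFCS. After 1 day, treated with 0.1 nM R1881 plus a range of compound concentrations. Cell number read 7 days later by Alamar Blue staining on a luminometer.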

[4] = biological target: Protein arginine N-methyltransferase 5 (Homo sapiens) (UniProt O14744); assay: Inhibition of recombinant human PRMT5 expressed in Sf9 cells using histone H4 peptide as substrate by chemiluminescence assay
How it was run: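 Purified recombinant human PRMT5 (Sf9-expressed) incubated 1 h with S-adenosylmethionine in 1× TBS pH 8.0 with 0.05% Tween20, on wells precoated with histone H4 peptide. Compounds came from 25 mM DMSO stocks diluted in water. Detection used a primary antibody to symmetric-dimethyl R3 of H4 (1 h), then HRP secondary and chemiluminescence. Mean of duplicates with SD.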

VCaP [5] = assay: Inhibition of PRMT1 gene expression in androgen-stimulated human VCaP cells by RT-PCR analysis; type: functional, cell-based
How it was run: (§1)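 VCaP cells treated with androgen alone or with increasing compound concentrations. Transcript levels measured by real-time PCR with gene-specific fluorogenic probes and normalized to human cyclophilin A. Values are means of independent triplicates.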

[6] = biological target: T1, Protein arginine N-methyltransferase 1; assay: Inhibition of PRMT1-mediated FKBP5 gene expression in R1881-stimulated human VCaP cells by RT-PCR analysis; type: cell-based; how it was run: as §1
Target sequence in this assay (Q99873 whole entry, looked up): as the sequence (Q99873 whole entry) above

VCaP [7] = assay: Inhibition of AR gene expression in R1881-stimulated human VCaP cells at 1.56 to 100 uM by RT-PCR analysis; type: functional, cell-based; how it was run: as §1
[8] = biological target: T1, Protein arginine N-methyltransferase 1; assay: Inhibition of PRMT1-mediated KLK2 gene expression in R1881-stimulated human VCaP cells at 1.56 to 100 uM by RT-PCR analysis; type: cell-based; how it was run: as §1
Target sequence in this assay (Q99873 whole entry, looked up): as the sequence (Q99873 whole entry) above

[9] = biological target: T1, Protein arginine N-methyltransferase 1; assay: Inhibition of PRMT1-mediated TMPRSS2 gene expression in R1881-stimulated human VCaP cells by RT-PCR analysis; type: cell-based; how it was run: as §1
Target sequence in this assay (Q99873 whole entry, looked up): as the sequence (Q99873 whole entry) above

Compound	residual activity [1]	Activity (LAPC4)	Activity (VCaP [3])	other results
O=C(Nc1ccc2ccc(S(=O)(=O)Nc3ccc(Oc4ccccc4)cc3)cc2c1)Nc1ccc2ccc(S(=O)(=O)Nc3ccc(Oc4ccccc4)cc3)cc2c1	38.5%	–	–	pIC50 (LAPC4): 5.07
COc1ccc2c3c(cccc13)C(=O)N(C)C2=O	46.2%	inactive	inactive	pIC50 [2]: 4.79
O=C(O)/C=C/c1cccc(N2CCN(c3cccc(/C=C/C(=O)O)c3)C2=O)c1	61.5%	inactive	inactive	–
O=C(O)/C=C/c1cccc(N2CCCN(c3cccc(/C=C/C(=O)O)c3)C2=O)c1	74.4%	inactive	inactive	–
O=C(NCCc1cccc(C(=O)O)c1)NCCc1cccc(C(=O)O)c1	15.4%	inactive	inactive	inhibition [4]: Active
O=C(O)CCCCCNC(=O)NCCCCCC(=O)O	46.2%	inactive	inactive	pIC50 [2]: 5.21; inhibition (VCaP [5]): inactive; inhibition [6]: Dose-dependent effect; inhibition (VCaP [7]): inactive; inhibition [8]: inactive; inhibition [9]: Dose-dependent effect
O=C(NCc1cccc(C(=O)O)c1)NCc1cccc(C(=O)O)c1	56.4%	inactive	inactive	–
O=C(O)/C=C/c1ccc(N2CCN(c3ccc(/C=C/C(=O)O)cc3)C2=O)cc1	35.9%	inactive	inactive	–
O=C(O)/C=C/c1ccc(N2CCCN(c3ccc(/C=C/C(=O)O)cc3)C2=O)cc1	56.4%	inactive	inactive	–
O=C(Nc1ccc2c(O)cc(S(=O)(=O)O)cc2c1)Nc1ccc2c(O)cc(S(=O)(=O)O)cc2c1	–	inactive	inactive	–
O=C(O)/C=C/c1cccc(N2CCCN(c3cccc(/C=C/C(=O)O)n3)C2=O)n1	48.7%	inactive	inactive	–
O=C(Nc1ccc2ccc(S(=O)(=O)Nc3ccc4c(c3)OCCO4)cc2c1)Nc1ccc2ccc(S(=O)(=O)Nc3ccc4c(c3)OCCO4)cc2c1	71.8%	–	–	pIC50 (LAPC4): 5.82
O=C(O)/C=C/c1cccc(N2CCN(c3cccc(/C=C/C(=O)O)n3)C2=O)n1	10.3%	inactive	inactive	inhibition [4]: Active
O=C(O)/C=C/c1cccc(NC(=O)Nc2cccc(/C=C/C(=O)O)c2)c1	92.3%	inactive	inactive	–
